Published values pooled from the literature.
Lines come from different studies, so protocols differ. pIC50: −log10 of the molar value.
Histone acetyltransferase KAT6B: Histone acetyltransferase KAT6B (Homo sapiens, UniProt Q8WYB5)
PIK3CB: Phosphatidylinositol 4,5-bisphosphate 3-kinase catalytic subunit beta isoform (PIK3CB, Homo sapiens, UniProt P42338)
KDR: Vascular endothelial growth factor receptor 2 (KDR, Homo sapiens, UniProt P35968)
DNA polymerase catalytic subunit: DNA polymerase catalytic subunit (Human cytomegalovirus, UniProt P08546)
Trpm7 F924W: Transient receptor potential cation channel subfamily M member 7 (Trpm7, Mus musculus, UniProt Q923J1, F924W)
NOX5: NADPH oxidase 5 (NOX5, Homo sapiens, UniProt Q96PH1)
PIK3CA: Phosphatidylinositol 4,5-bisphosphate 3-kinase catalytic subunit alpha isoform (PIK3CA, Homo sapiens, UniProt P42336)

COc1cc(C)c2cc(C(=O)NS(=O)(=O)c3ccc(Cl)cc3)oc2c1 — pIC50 (Histone acetyltransferase KAT6B; enzyme activity, inhibitor, TR-FRET): 6.63
Cc1nc(Nc2ccc3c(c2)/C(=C/c2ccccc2Cl)C(=O)N3)c2ccccc2n1 — pIC50 (PIK3CB; enzyme activity, inhibitor, ADP detection): 7.04
O=C(O)Cc1csc(NC(=O)c2cc3ccccc3[nH]2)n1 — pIC50 (KDR; enzyme activity, inhibitor, ELISA): 5.92
CC1(C)CN(C(=O)Cn2c(=O)c(C(=O)NCc3ccc(Cl)cc3)cc3nccnc32)C1 — pIC50 (DNA polymerase catalytic subunit; enzyme activity, inhibitor): 5.65
CCOc1ccccc1S(=O)(=O)NC(=O)c1cc2c(OC)cc(OC)cc2o1 — pIC50 (Histone acetyltransferase KAT6B; enzyme activity, inhibitor, TR-FRET): 6.51
c1ccc2c(c1)CCC[C@H]2Nc1nc2ccccc2[nH]1 — pIC50 (Trpm7 F924W; calcium signal): 5.29
O=C(Nc1ccccc1)Nc1ccc(Oc2nnc(-c3ccc(Cl)cc3)c3ccccc23)cc1 — pIC50 (KDR; cell-free assay, inhibitor): 6.71
CC1(F)CN(C(=O)Cn2c(=O)c(C(=O)NCc3ccc(Cl)cc3)cc3nc(N4CCCC4=O)cnc32)C1 — pIC50 (DNA polymerase catalytic subunit; enzyme activity, inhibitor): 6.68
COc1cc(C)c2cc(C(=O)NS(=O)(=O)c3ccc(C)cc3-c3ccccc3)oc2c1 — pIC50 (Histone acetyltransferase KAT6B; enzyme activity, inhibitor, TR-FRET): 7.39
COc1cc2ncnc(Nc3ccc4c(c3)/C(=C/c3cccc(Cl)c3)C(=O)N4C)c2cc1OC — pIC50 (PIK3CB; enzyme activity, inhibitor, ADP detection): 6.96
CCCc1c(-c2ccccc2)nn(-c2ccccn2)c1O — pIC50 (NOX5; enzyme activity, inhibitor): 5.66
O=C(NS(=O)(=O)c1ccccc1-c1ccccc1)c1cc2ccc(OCCO)cc2o1 — pIC50 (Histone acetyltransferase KAT6B; enzyme activity, inhibitor, TR-FRET): 5.23
Cc1nc(Nc2ccc3c(c2)CC(=O)N3)c2ccccc2n1 — pIC50 (PIK3CA; enzyme activity, inhibitor, ADP detection): 7.25
CCOc1ccc2cc(C(=O)NS(=O)(=O)c3ccccc3-c3ccccc3)oc2c1 — pIC50 (Histone acetyltransferase KAT6B; enzyme activity, inhibitor, TR-FRET): 5.52
O=C(/C=C/c1ccc(O)c2oc(-c3ccc(O)c(O)c3)cc12)O[C@H](Cc1ccc(O)c(O)c1)C(=O)O — pIC50 (YTH domain-containing protein 1 (Homo sapiens, UniProt Q96MU7); ligand displacement, FP): 4.54
N#Cc1ccc(COC[C@H]2O[C@@H](n3c(NCc4ccc(Cl)c(Cl)c4)nc4c(N)ncnc43)[C@H](O)[C@@H]2O)cc1 — pIC50 (Trpm7 F924W; calcium signal): 5.25
COc1cc2ncnc(N(C)c3ccc4c(c3)/C(=C/c3cccc(Cl)c3)C(=O)N4C)c2cc1OC — pIC50 (PIK3CA; enzyme activity, inhibitor, ADP detection): < 6.00
Cc1coc2c1C(=O)C(=O)c1c-2ccc2c1CCCC2(C)C — pIC50 (NOX5; enzyme activity, inhibitor): 5.72
CCCOc1ccccc1S(=O)(=O)NC(=O)c1cc2c(C)cc(OC)cc2o1 — pIC50 (Histone acetyltransferase KAT6B; enzyme activity, inhibitor, TR-FRET): 7.21
COc1cc2ncnc(Nc3ccc4c(c3)/C(=C/c3ccccc3)C(=O)N4C)c2cc1OC — pIC50 (PIK3CB; enzyme activity, inhibitor, ADP detection): 6.30
COc1cc(C)c2cc(C(=O)NS(=O)(=O)c3ccc(C)cc3)oc2c1 — pIC50 (Histone acetyltransferase KAT6B; enzyme activity, inhibitor, TR-FRET): 6.58
Cc1nc(Nc2ccc3c(c2)C(C)(C)C(=O)N3C)c2ccccc2n1 — pIC50 (PIK3CB; enzyme activity, inhibitor, ADP detection): 6.74
CC(=O)Nc1ccc(Oc2nnc(-c3ccc(Cl)cc3)c3ccccc23)cc1 — pIC50 (KDR; cell-free assay, inhibitor): 6.26
Cc1nc(Nc2ccc3c(c2)C(C)(C)C(=O)N3)c2ccccc2n1 — pIC50 (PIK3CA; enzyme activity, inhibitor, ADP detection): 6.71
O=c1oc(-c2cccnc2)nc2ccccc12 — pIC50 (Cathepsin G (CTSG, Homo sapiens, UniProt P08311); enzyme activity, inhibitor, absorbance; pH 7.4): 5.31
Cc1coc2c1C(=O)C(=O)c1c-2ccc2c1CCCC2(C)CO (stereo not drawn) — pIC50 (NOX5; enzyme activity, inhibitor): 5.28
Cc1nc(N(C)c2ccc3c(c2)/C(=C/c2ccccc2Cl)C(=O)N3C)c2ccccc2n1 — pIC50 (PIK3CA; enzyme activity, inhibitor, ADP detection): 7.27
